Active and inactive are the calls of the source. No cut-off for these calls is given here.
Tests used:
HCT-116 [1] = test: Antiproliferative activity against human HCT116 cells after 72 hrs by resazurin-based fluorescence assay; format: functional, cell-based; conditions: HCT-116, 72 h
[2] = Intrinsic clearance in human liver microsomes at 5 uM preincubated for 5 mins followed by NADPH addition measured after 45 mins by UPLC-MS/MS analysis; format: ADME, microsome; conditions: read-out: CLH
PBL [3] = test: Cytotoxicity against human PBL cells assessed as reduction in cell viability after 72 hrs by MTS assay; format: cell-based
Outline: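 PBMCs from healthy donors were isolated on a Ficoll gradient and cultured overnight at 37°C in RPMI-1640 with 10% FCS. Non-adherent cells were set at 5 × 10⁵/mL with PHA 2.5 µg/mL (proliferating) or without it (quiescent). Serial dilutions 0.001–25 µM final (10 mM DMSO stocks) were applied for 72 h at 37°C, and viability was read by MTS.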

Tubulin (Homo sapiens) [4] = target: T1, Tubulin (Homo sapiens) (UniProt P68371+Q9H4B7+P0DPH7+P68366+Q13509+Q71U36+P04350+Q3ZCM7+P07437+P68363+Q9BQE3+Q6PEY2+Q13885+Q9BVA1+Q9BUF5); test: Inhibition of tubulin polymerization in human U87MG cells assessed as formation of disorganized microtubule network at 5 nM after 24 hrs by Hoechst-33258 staining based inverted microscopy; format: cell-based
Outline: (§1)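 U87-MG on chamber slides, 24 h with 5 or 10 nM, control 0.1% DMSO. Fixed in 2% paraformaldehyde, permeabilized with 0.25% Triton X-100, blocked with BSA/goat serum. Stained with mouse anti-β-tubulin overnight at 4°C, then Alexa 647 anti-mouse plus Hoechst 33258 for 2 h, then Alexa 488 phalloidin for F-actin. Imaged on an inverted microscope with a 60X oil objective.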

[5] = Inhibition of sheep brain tubulin polymerization assessed as reduction in rate of microtubule assembly by DAPI-fluorescence based assay; design: species or system Ovis aries
Outline: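 Sheep brain tubulin purified by two assembly–disassembly cycles, about 10 µM in buffer at pH 6.6 with MgCl2, EGTA and 1 mm GTP. Assembly followed continuously at 37 °C by DAPI fluorescence. IC50 is the concentration halving the maximum assembly rate versus no compound. Reference compounds run the same day. Average of three experiments.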

K562 = test: Antiproliferative activity against human K562 cells after 72 hrs by resazurin-based fluorescence assay; format: functional, cell-based; conditions: K562, 72 h
Outline: (§2)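 CellTiter-Blue viability. Cells plated at 5 × 10^3 per well and cultured 24 h, then given compound in DMSO (under 0.1%) for 72 h. Resazurin added for 2 h, fluorescence read at ex 560/em 590 nm. […] Run in triplicate. U87-MG grown in DMEM (4.5 g/L glucose, 10% FCS, 1% glutamine). K562, K562R (doxorubicin-resistant), A549 and MCF7 grown in RPMI 1640 (10% FCS, 1% glutamine). All kept at 37 °C, 5% CO2.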

U-87 MG [6] = test: Antiproliferative activity against human U87 cells after 72 hrs by resazurin-based fluorescence assay; format: functional, cell-based, U-87MG ATCC; outline: as §2
A549 [7] = test: Potency index, ratio of combretastatin A-4 IC50 to compound IC50 for antiproliferative activity against human A549 cells; format: functional
[8] = Induction of basal contraction tone in isolated Wistar rat aorta rings at 10 uM after 10 mins in presence K60 solution (reference value: 0.2 +/- 0.2%); format: tissue-based
[9] = Metabolic stability in human plasma at 5 uM after 120 mins by UPLC-MS/MS analysis; format: ADME, cell-free; conditions: read-out: Stability
Outline: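 Compound at 5 µM in human plasma at 37°C, sampled from 0 to 120 min. Stopped with acetonitrile, centrifuged, supernatant dried under nitrogen and reconstituted in 0.2% formic acid water/methanol 75/25. Measured by UPLC-MS/MS as % remaining. Procaine was the positive control.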

K-562R = test: Antiproliferative activity against human K562R cells after 72 hrs by resazurin-based fluorescence assay; format: functional, cell-based; outline: as §2
Tubulin (Homo sapiens) [10] = target: T1, Tubulin (Homo sapiens); test: Inhibition of tubulin polymerization in human U87MG cells assessed as shrinkage of microtubule spindles at 10 nM after 24 hrs by Hoechst-33258 staining based inverted microscopy; format: cell-based; outline: as §1
HCT-116 [11] = test: Cell cycle arrest in human HCT116 cells assessed as accumulation at G2/M phase at 20 nM after 24 hrs by propidium iodide staining based flow cytometry; format: functional
Outline: (§3)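 Exponentially growing HCT116 (RPMI 1640) or U87-MG (DMEM, 4.5 g/L glucose) cells, each medium with 10% FCS and 1% glutamine, treated 24 h at 20 nM in DMSO, with a DMSO control. DNA content measured by propidium iodide staining and flow cytometry.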

Tubulin (Homo sapiens) [12] = target: T1, Tubulin (Homo sapiens); test: Inhibition of tubulin polymerization in human U87MG cells assessed as formation of disorganized actin network at 10 nM after 24 hrs by Hoechst-33258 staining based inverted microscopy; format: cell-based; outline: as §1
Tubulin (Homo sapiens) [13] = target: T1, Tubulin (Homo sapiens); test: Inhibition of tubulin polymerization in human U87MG cells assessed as multinucleation at 10 nM after 24 hrs by Hoechst-33258 staining based inverted microscopy; format: cell-based; outline: as §1
U-87 MG [14] = test: Cell cycle arrest in human U87MG cells assessed as accumulation at G2/M phase at 20 nM after 24 hrs by propidium iodide staining based flow cytometry; format: functional; conditions: U-87MG ATCC; outline: as §3
A549 [15] = test: Antiproliferative activity against human A549 cells after 72 hrs by resazurin-based fluorescence assay; format: functional, cell-based; conditions: A549, 72 h
[16] = Metabolic stability in human liver microsomes at 5 uM after 120 mins in absence of NADPH by UPLC-MS/MS analysis; format: ADME, microsome; conditions: read-out: Stability
PBL [17] = test: Cytotoxicity against human PBL cells assessed as reduction in cell proliferation after 72 hrs by MTS assay
[18] = Metabolic stability in human liver microsomes at 5 uM preincubated for 5 mins followed NADPH addition measured after 120 mins by UPLC-MS/MS analysis; format: ADME, microsome; conditions: read-out: Stability
[19] = Increase in PGF2alpha-induced contractile response in isolated Wistar rat aorta rings at 10 uM after 10 mins; format: tissue-based
Outline: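 Rat aortic rings 2–3 mm in PSS at 37°C, 95% O₂/5% CO₂, pH 7.4, isometric tension at 2 g resting force. Rings were kept if K60 contraction was ≥1.5 g and ACh (10 µM) relaxation ≥15%. Compound (10 µM) or DMSO 0.1% was given for 10 min, then cumulative PGF2α 1 nM–30 µM. Hill fits gave pD2 and Emax as % of K60. N = 6.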

MCF7 = test: Antiproliferative activity against human MCF7 cells after 72 hrs by resazurin-based fluorescence assay; format: functional, cell-based; conditions: MCF7, 72 h; outline: as §2

## C=C(c1ccc(OC(F)F)c(N)c1)c1cc(C)nc2ccccc12
HCT-116 [1]
  IC50: 20.2 nM

## COc1ccc(C(=C(F)F)c2cc(OC)c(OC)c(OC)c2)cc1N
[2]
  microsomal CLint at 5 µM: 43 µL/min/mg
PBL [3]
  IC50: > 10000 nM
Tubulin (Homo sapiens) [4]
  inhibition: Active
[5]
  IC50: 2000 nM
K562
  IC50: 0.4 nM
U-87 MG [6]
  IC50: 0.2 nM
A549 [7]
  Ratio IC50: 90
[8]
  Activity: 2.1%
[9]
  remaining at 2 h, 5 µM: 100%
K-562R
  IC50: 0.1 nM
Tubulin (Homo sapiens) [10]
  inhibition: Active
HCT-116 [11]
  Activity: Active
Tubulin (Homo sapiens) [12]
  inhibition: Active
Tubulin (Homo sapiens) [13]
  inhibition: Active
U-87 MG [14]
  Activity: Active
A549 [15]
  IC50: 2 nM
[16]
  remaining at 2 h, 5 µM: < 5%
HCT-116 [1]
  IC50: 0.9 nM
PBL [17]
  IC50: > 10000 nM
[18]
  remaining at 2 h, 5 µM: 13.6%
[19]
  pD2: 5.94
MCF7
  IC50: 1.5 nM

## COc1ccc(C(=C(F)F)c2cc(OC)c(OC)c(OC)c2)cc1O
[2]
  microsomal CLint at 5 µM: 64 µL/min/mg
[5]
  IC50: 2000 nM
K562
  IC50: 2.2 nM
U-87 MG [6]
  IC50: 0.3 nM
[9]
  remaining at 2 h, 5 µM: 100%
K-562R
  IC50: 0.2 nM
A549 [15]
  IC50: 2 nM
[16]
  remaining at 2 h, 5 µM: 20%
HCT-116 [1]
  IC50: 2 nM
[18]
  remaining at 2 h, 5 µM: 5%
MCF7
  IC50: 0.6 nM

## COc1cc(C(C)c2ccc(OC(F)(F)F)cc2)cc(OC)c1OC (stereo not given)
HCT-116 [1]
  IC50: > 10000 nM

## C=C(c1cc(OC)c(OC)c(OC)c1)c1ccc(OC(F)(F)F)c([N+](=O)[O-])c1
HCT-116 [1]
  IC50: 4000 nM

## C=C(c1cc(OC)cc(OC)c1)c1ccc(OC(F)(F)F)c([N+](=O)[O-])c1
HCT-116 [1]
  IC50: > 10000 nM

## COc1ccc(C(c2cc(OC)c(OC)c(OC)c2)C(F)F)cc1O (stereo not given)
HCT-116 [1]
  IC50: 30 nM

## C=C(c1ccc(OC(F)F)c(N)c1)c1cc(OC)c(OC)c(OC)c1
[2]
  microsomal CLint at 5 µM: 13.6 µL/min/mg
PBL [3]
  IC50: > 10000 nM
[5]
  IC50: 400 nM
K562
  IC50: 4 nM
U-87 MG [6]
  IC50: 0.6 nM
[8]
  Activity: 2.2%
[9]
  remaining at 2 h, 5 µM: 100%
K-562R
  IC50: 0.15 nM
A549 [15]
  IC50: 2.2 nM
[16]
  remaining at 2 h, 5 µM: 9%
HCT-116 [1]
  IC50: 1 nM
PBL [17]
  IC50: > 10000 nM
[18]
  remaining at 2 h, 5 µM: 3.3%
[19]
  pD2: 5.87
MCF7
  IC50: 2 nM

## C=C(c1ccc(OC(F)(F)F)c(F)c1)c1cc(OC)c(OC)c(OC)c1
HCT-116 [1]
  IC50: 2000 nM

## C=C(c1ccc(OC(F)(F)F)cc1)c1cc(OC)c(OC)c(OC)c1
HCT-116 [1]
  IC50: 5000 nM

## C=C(c1ccc(OC)c(F)c1)c1cc(OC)c(OC)c(OC)c1
[5]
  IC50: 4000 nM
K562
  IC50: 6 nM
U-87 MG [6]
  IC50: 8 nM
K-562R
  IC50: 2 nM
A549 [15]
  IC50: 8 nM
HCT-116 [1]
  IC50: 7 nM
MCF7
  IC50: 1 nM

## COc1ccc(C(C)c2cc(OC)c(OC)c(OC)c2)cc1OC(F)(F)F (stereo not given)
HCT-116 [1]
  IC50: > 10000 nM

## C=C(c1ccc(OC)c(O)c1)c1cc(OC)c(OC)c(OC)c1
[5]
  IC50: 2000 nM
U-87 MG [6]
  IC50: 8 nM
K-562R
  IC50: 2.2 nM
A549 [15]
  IC50: 20 nM
MCF7
  IC50: 8 nM

## COc1ccc(/C=C\c2cc(OC)c(OC)c(OC)c2)cc1O [COMBRETASTATIN A4]
PBL [3]
  IC50: > 10000 nM
[5]
  IC50: 2100 nM
K562
  IC50: 6 nM
U-87 MG [6]
  IC50: 3 nM
[8]
  Activity: 0.7%
K-562R
  IC50: 23 nM
PBL [17]
  IC50: 100 to 500 nM
[19]
  pD2: 5.73
MCF7
  IC50: 8 nM

## COc1cc(C(=C(F)F)c2ccc(OC(F)F)c(N)c2)cc(OC)c1OC
HCT-116 [1]
  IC50: 9.14 nM

## C=C(c1ccc(OC(F)(F)F)cc1)c1cc(OC)cc(OC)c1
HCT-116 [1]
  IC50: > 10000 nM

## COc1cc(C(C)c2ccc(OC(F)F)c(N)c2)cc(OC)c1OC (stereo not given)
HCT-116 [1]
  IC50: 18 nM

## COc1cc(C(C)c2ccc(OC(F)(F)F)c(F)c2)cc(OC)c1OC (stereo not given)
HCT-116 [1]
  IC50: 5000 nM

## C=C(c1ccc(OC)c(N)c1)c1cc(F)c(F)c(F)c1
HCT-116 [1]
  IC50: 100 nM

## C=C(c1ccc(OC)c(OC(F)(F)F)c1)c1cc(OC)c(OC)c(OC)c1
HCT-116 [1]
  IC50: 1500 nM

## COc1cc(C(C)c2ccc(OC(F)(F)F)c(N)c2)cc(OC)c1OC (stereo not given)
HCT-116 [1]
  IC50: 3000 nM

## C=C(c1ccc(OC)c(N)c1)c1cc(OC)c(OC)c(OC)c1
[2]
  microsomal CLint at 5 µM: 46 µL/min/mg
[5]
  IC50: 2200 nM
K562
  IC50: 5 nM
U-87 MG [6]
  IC50: 9 nM
[8]
  Activity: 1.6%
[9]
  remaining at 2 h, 5 µM: 94%
K-562R
  IC50: 2 nM
A549 [15]
  IC50: 7 nM
[16]
  remaining at 2 h, 5 µM: 6%
HCT-116 [1]
  IC50: 2 nM
[18]
  remaining at 2 h, 5 µM: 11.6%
[19]
  pD2: 5.79
MCF7
  IC50: 2.9 nM

## COc1ccc(C(C)c2cc(OC)c(OC)c(OC)c2)cc1F (stereo not given)
HCT-116 [1]
  IC50: 85 nM

## C=C(c1ccc(OC(F)(F)F)cc1)c1c(OC)cc(OC)cc1OC
HCT-116 [1]
  IC50: > 10000 nM

## C=C(c1ccc(OC(F)(F)F)c(N)c1)c1cc(OC)c(OC)c(OC)c1
HCT-116 [1]
  IC50: 200 nM

From ChEMBL document CHEMBL4138220, “A fluorine scan of a tubulin polymerization inhibitor isocombretastatin A-4: Design, synthesis, molecular modelling, and biological evaluation” (Eur J Med Chem, 2018)
